This is an account of results in ChEMBL document CHEMBL4033721, “Design, synthesis and evaluation of indole-2-carboxamides with pan anti-mycobacterial activity” (Bioorg Med Chem, 2017).

The test system of experiment [1] is Mycobacteroides abscessus. The experiment can be described thus: Antimycobacterial activity against Mycobacterium abscessus ATCC 19977 after 8 days by resazurin microtiter based colorimetric assay. The class given is functional. As to conditions: ATCC 19977, 192 h. The method in brief: (§1)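 Resazurin microtiter plate MIC, read by visual scan for growth, in Mueller Hinton II broth. Strains include clinical isolates of M. abscessus complex, M. chelonae, M. avium, M. intracellulare, M. xenopi, P. aeruginosa PAO-1 and S. aureus ATCC 25923.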
On the technique in general: Alamar Blue is a resazurin reagent that responds to reducing activity.

For experiment [2], the system named is Mycobacteroides abscessus. The experiment is described as follows: Antimycobacterial activity against Mycobacterium abscessus isolate DCI 21 after 8 days by resazurin microtiter based colorimetric assay. The class given is functional. As to conditions: isolate DCI 21, 192 h. The method in brief:
as §1

The nature of experiment [3]: Antimycobacterial activity against Mycobacterium massiliense isolate CIP108297 after 8 days by resazurin microtiter based colorimetric assay. The class given is functional, Mycobacterium abscessus subsp. massiliense. As to conditions: Mycobacteroides abscessus, isolate CIP108297, 192 h. The method in brief: as §1
Experiment [4] can be described thus: Antimycobacterial activity against Mycobacterium massiliense isolate CRM0019 after 8 days by resazurin microtiter based colorimetric assay. The class given is functional, Mycobacterium abscessus subsp. massiliense. As to conditions: Mycobacteroides abscessus, isolate CRM0019, 192 h. The method in brief:
as §1

Experiment [5] can be described thus: Antimycobacterial activity against Mycobacterium bolletii ATCC 14472 after 8 days by resazurin microtiter based colorimetric assay. As to conditions: Mycobacteroides abscessus, ATCC 14472, 192 h. The class given is functional. The method in brief:
as §1

Another experiment concerns Mycobacteroides chelonae. The experiment is described as follows: Antimycobacterial activity against Mycobacterium chelonae ATCC 35752 after 8 days by resazurin microtiter based colorimetric assay. The class given is functional. As to conditions: ATCC 35752, 192 h. The method in brief: as §1
For experiment [6], the system named is Mycobacterium tuberculosis. The experiment can be described thus: Antimycobacterial activity against Mycobacterium tuberculosis H37Rv MC2-6206 after 8 days by resazurin microtiter based colorimetric assay. The class given is functional. As to conditions: H37Rv MC2-6206, 192 h. The method in brief:
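MIC was measured by resazurin microtiter colorimetric assay with visual growth scoring. Medium was 7H9-ADC–0.05% tyloxapol with 0.2% casaminoacids, 48 µg/ml pantothenate and 50 µg/ml L-leucine.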

In experiment [7] the test system is Mycolicibacterium smegmatis. The experiment is described as follows: Antimycobacterial activity against Mycobacterium smegmatis isolate MC2 155 after 8 days by resazurin microtiter based colorimetric assay. The class given is functional. As to conditions: str. MC2 155, 192 h.
Another experiment concerns Mycobacterium avium. The experiment can be described thus: Antimycobacterial activity against Mycobacterium avium isolate 104 after 8 days by resazurin microtiter based colorimetric assay. The class given is functional. As to conditions: isolate 104, 192 h. The method in brief: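 M. avium 104 MICs were read by resazurin microtiter colorimetric assay in 96-well plates, with growth scored visually, in Mueller Hinton II medium.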

Experiment [8] has as its system Mycobacterium avium-intracellulare. The experiment can be described thus: Antimycobacterial activity against Mycobacterium avium-intracellulare isolate 1956 after 8 days by resazurin microtiter based colorimetric assay. The class given is functional. As to conditions: isolate 1956, 192 h. The method in brief: as §1
For a further experiment, the system named is Mycobacterium xenopi. The experiment is described as follows: Antimycobacterial activity against wild type Mycobacterium xenopi isolate 4042 after 8 days by resazurin microtiter based colorimetric assay. The class given is functional. Conditions: isolate 4042, 192 h. The method in brief: as §1

In brackets after ≈: the same amount, converted by molar mass.

For `O=C(NC1CCCC1)c1cc2ccccc2[nH]1`, the MIC (in [1]; in [2]; in [3]; in [4]; in [5]; against Mycobacteroides chelonae) was greater than 32 µg/mL in each case. The MIC (as a rule, the smallest concentration in the dilution series that meets the test's criterion for growth inhibition) in experiment [6] is greater than 10 µg/mL; in experiment [7] it was greater than 25 µg/mL.
As to `CCCCCCCNC(=O)c1cc2c(C)cc(C)cc2[nH]1`, the MIC in experiment [1] is greater than 32 µg/mL; in experiment [2], greater than 32 µg/mL; in [3] it was greater than 32 µg/mL; in experiment [4] it was greater than 32 µg/mL; in experiment [5], 32 µg/mL (≈ 112 µM); against Mycobacteroides chelonae, greater than 32 µg/mL. Also, the MIC in [6] was greater than 5 µg/mL; in experiment [7], 5 µg/mL (≈ 17.5 µM); against Mycobacterium avium, greater than 32 µg/mL; in [8], greater than 32 µg/mL; in the experiment with Mycobacterium xenopi it was greater than 32 µg/mL.
In the case of `O=C(NC1CCCCCCC1)c1cc2ccccc2[nH]1`, the MIC was greater than 32 µg/mL in experiment [1]; greater than 32 µg/mL in experiment [2]; greater than 32 µg/mL in [3]; 32 µg/mL (≈ 118 µM) in [4]; 32 µg/mL (≈ 118 µM) in experiment [5]; greater than 32 µg/mL against Mycobacteroides chelonae. The MIC is 0.39 µg/mL (≈ 1.44 µM) in [6]; 25 µg/mL (≈ 92.5 µM) in [7]; greater than 32 µg/mL against Mycobacterium avium; greater than 32 µg/mL in experiment [8]; 2 µg/mL (≈ 7.4 µM) against Mycobacterium xenopi.
Take `O=C(NCc1cccc(Cl)c1)c1cc2ccccc2[nH]1`: the minimum inhibitory concentration (MIC) (in experiment [1]; in experiment [2]; in experiment [3]; in experiment [4]; in experiment [5]; against Mycobacteroides chelonae) was greater than 32 µg/mL throughout. The MIC was greater than 5 µg/mL in experiment [6] and greater than 20 µg/mL in [7].
`O=C(NC1CCCCC1)c1cc2ccccc2[nH]1`: the minimal inhibitory concentration (MIC) (in experiment [1]; in experiment [2]; in experiment [3]; in [4]; in experiment [5]; in the experiment on Mycobacteroides chelonae) was greater than 32 µg/mL each time. For the same molecule, the MIC in experiment [6] is greater than 10 µg/mL; in [7], greater than 25 µg/mL.
Consider `C[C@H]1CC[C@H](NC(=O)c2cc3ccccc3[nH]2)CC1`, for which the minimal inhibitory concentration (MIC) (in experiment [1]; in experiment [2]; in [3]; in [4]; in experiment [5]; against Mycobacteroides chelonae) was greater than 32 µg/mL in each case. For the same molecule, the MIC is greater than 10 µg/mL in experiment [6] and greater than 25 µg/mL in experiment [7].
As to `CCCCCCCNC(=O)c1cc2ccccc2[nH]1`, the minimal inhibitory concentration (MIC) (in [1]; in experiment [2]; in experiment [3]; in [4]; in experiment [5]; in the experiment with Mycobacteroides chelonae) was greater than 32 µg/mL throughout. Moreover, the MIC was greater than 10 µg/mL in experiment [6] and greater than 25 µg/mL in experiment [7].
Consider `Cc1cc(C)c2cc(C(=O)NCc3cccc(Cl)c3)[nH]c2c1`, for which the MIC (in experiment [1]; in experiment [2]; in [3]; in experiment [4]; in experiment [5]; with Mycobacteroides chelonae) was greater than 32 µg/mL throughout. The MIC in experiment [6] is greater than 5 µg/mL; in [7] it was greater than 20 µg/mL.
As to `O=C(NC1CCCCCC1)c1cc2ccccc2[nH]1`, the MIC (in [1]; in experiment [2]; in [3]; in [4]; in [5]; with Mycobacteroides chelonae) was greater than 32 µg/mL throughout. Moreover, the values for the minimal inhibitory concentration (MIC) in experiment [6] and in experiment [7] were greater than 5 µg/mL and greater than 20 µg/mL, respectively.
As for `CCCCCCCCNC(=O)c1cc2ccccc2[nH]1`, the MIC (in [1]; in experiment [2]; in [3]; in experiment [4]; in experiment [5]; against Mycobacteroides chelonae) was greater than 32 µg/mL in each case. The figures for the MIC in experiment [6] and in experiment [7] were greater than 10 µg/mL and greater than 25 µg/mL, respectively.
